Columns and labels:
[1] = Partition coefficient (logD7.4); conditions: octanol/water
Renin [2] = target: T1, Renin (Homo sapiens, UniProt P00797); test: Inhibitory activity against monkey plasma renin.; type: cell-free, Cercopithecidae; conditions: target entry is the homologue from another species
T1 sequence (P00797 whole entry): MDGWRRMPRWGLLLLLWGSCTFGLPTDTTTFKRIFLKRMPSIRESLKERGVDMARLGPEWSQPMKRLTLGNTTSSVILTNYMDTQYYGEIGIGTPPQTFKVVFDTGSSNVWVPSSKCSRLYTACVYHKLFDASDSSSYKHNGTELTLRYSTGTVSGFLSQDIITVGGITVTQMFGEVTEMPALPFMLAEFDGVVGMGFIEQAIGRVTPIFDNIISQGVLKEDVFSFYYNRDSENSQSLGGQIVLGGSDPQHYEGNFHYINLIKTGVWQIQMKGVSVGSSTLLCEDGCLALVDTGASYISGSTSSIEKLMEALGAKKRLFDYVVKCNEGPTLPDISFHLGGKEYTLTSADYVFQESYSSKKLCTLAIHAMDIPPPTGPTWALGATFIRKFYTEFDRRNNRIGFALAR
In short: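 Plasma from salt-depleted, furosemide-treated monkeys (native renin and angiotensinogen) incubated with maleate buffer (pH 6.0), PMSF and inhibitor in DMSO for 60 min at 37 °C. Plasma renin activity was 3–8 ng AI/mL per h. Percent inhibition was taken vs DMSO vehicle tubes, and IC50 from six concentrations by nonlinear regression.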

Renin [3] = target: T1, Renin; test: Inhibitory activity against human plasma renin; type: cell-free
Cathepsin D = target: T2, Cathepsin D (Bos taurus, UniProt P80209); test: Inhibitory activity against bovine cathepsin D was determined
T2 sequence (P80209 whole entry): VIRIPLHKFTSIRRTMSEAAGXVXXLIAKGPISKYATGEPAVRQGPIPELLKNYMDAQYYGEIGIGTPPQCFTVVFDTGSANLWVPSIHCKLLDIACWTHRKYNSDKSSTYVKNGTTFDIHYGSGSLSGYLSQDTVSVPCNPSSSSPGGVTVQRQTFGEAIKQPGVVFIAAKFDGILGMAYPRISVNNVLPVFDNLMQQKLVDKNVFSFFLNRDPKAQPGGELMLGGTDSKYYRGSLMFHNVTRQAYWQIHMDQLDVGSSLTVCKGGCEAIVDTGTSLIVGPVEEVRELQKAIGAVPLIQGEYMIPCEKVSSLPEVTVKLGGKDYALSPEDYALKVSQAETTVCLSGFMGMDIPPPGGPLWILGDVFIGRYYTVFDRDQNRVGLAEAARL
In short: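 Bovine cathepsin D activity assayed in duplicate as hydrolysis of bovine hemoglobin (2× crystallized) at pH 3.2, 37 °C. Net absorbance at 280 nm read in acid-precipitated supernatants of inhibited vs uninhibited controls. IC50 from six inhibitor concentrations by nonlinear regression.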

`CC(C)CC(NC(=O)C(CCCC/N=C(/N)N[N+](=O)[O-])NC(=O)C(CC(=O)N1CCOCC1)Cc1cccc2ccccc12)[C@@H](O)CC(=O)N1CCOC(CCN)C1` (stereo partly specified) showed a logD ([1]; pH 7.4) of 1.95 and an IC50 (Renin [2]) of 395 nM.
In the case of `CNC(=S)NCCCCC(NC(=O)C(Cc1cccc2ccccc12)Cc1cccc2ccccc12)C(=O)NC(CC(C)C)[C@@H](O)C(F)(F)C(=O)N1CCOC(CCN)C1` (stereo partly specified), the logD ([1]; pH 7.4, logD) is reported as 5.5 and the IC50 (Renin [2]) is reported as 350 nM.
In the case of `CC(C)CC(NC(=O)C[C@H](O)C(CC(C)C)NC(=O)C(CCCCNC(=N)N[N+](=O)[O-])NC(=O)C(Cc1cccc2ccccc12)Cc1cccc2ccccc12)C(=O)NCc1ccccc1` (stereo partly specified), the logD ([1]; pH 7.4) is reported as 5.51, the IC50 (Renin [2]) is reported as 49 nM and the IC50 (Renin [3]) is reported as 15 nM.
In the case of `CCC(C)CNC(=O)C[C@H](O)C(CC(C)C)NC(=O)C(CCCCC/N=C(\N)N[N+](=O)[O-])NC(=O)C(Cc1cccc2ccccc12)Cc1cccc2ccccc12` (stereo partly specified), the logD ([1]; pH 7.4) is reported as 5.1, the IC50 (Cathepsin D) is reported as 1470 nM and the IC50 (Renin [2]) is reported as 20 nM. It also gave an IC50 (Renin [3]) of 26 nM.
For `CCC(C)CNC(=O)C[C@H](O)C(CC(C)C)NC(=O)C(C/C=C\CNC(C)=O)NC(=O)C(Cc1cccc2ccccc12)Cc1cccc2ccccc12` (stereo partly specified), the logD ([1]; pH 7.4, logD) was 5.56 and the IC50 (Renin [2]) was 100 nM.
In the case of `CS/C(=N\CCCCC(NC(=O)C(Cc1cccc2ccccc12)Cc1cccc2ccccc12)C(=O)NC(CC(C)C)[C@@H](O)CC(=O)N1CCOC(CCN)C1)NC#N` (stereo partly specified), the logD ([1]; pH 7.4, logD) is reported as 4.67 and the IC50 (Renin [2]) is reported as 90 nM.
`CCC(C)CNC(=O)C[C@H](O)C(CC(C)C)NC(=O)C(C/C=C/C/N=C(/S)NC)NC(=O)C(Cc1cccc2ccccc12)Cc1cccc2ccccc12` (stereo partly specified) showed a logD ([1]; pH 7.4, logD) of 5.23, an IC50 (Renin [2]) of 26 nM and an IC50 (Renin [3]) of 41 nM.
`CNC(=S)NCCCCC(NC(=O)C(Cc1ccccc1)S(=O)(=O)C(C)(C)C)C(=O)NC(CC1CCCCC1)[C@@H](O)CC(=O)N1CCOC(CCN)C1` (stereo partly specified) gave a logD ([1]; pH 7.4, logD) of 2.64 and an IC50 (Renin [2]) of 27 nM.
Molecule `CCC(C)CNC(=O)C[C@H](O)C(CC(C)C)NC(=O)C(CC#CCNC(=O)OCc1ccccc1)NC(=O)C(Cc1cccc2ccccc12)Cc1cccc2ccccc12` (stereo partly specified) has a logD ([1]; pH 7.4, logD) of 7.37, an IC50 (Renin [2]) of 248 nM and an IC50 (Renin [3]) of 150 nM.
`CCC(C)CNC(=O)C[C@H](O)C(CC(C)C)NC(=O)C(Cc1cnc[nH]1)NC(=O)C(Cc1cccc2ccccc12)Cc1cccc2ccccc12` (stereo partly specified) showed an IC50 (Renin [2]) of 85 nM and an IC50 (Renin [3]) of 61 nM.
For `CCC(C)CNC(=O)C[C@H](O)C(CC(C)C)NC(=O)C(CCCCNC(=S)Nc1ccccc1)NC(=O)C(Cc1cccc2ccccc12)Cc1cccc2ccccc12` (stereo partly specified), the logD ([1]; pH 7.4, logD) was 6.6, the IC50 (Renin [2]) was 138 nM and the IC50 (Renin [3]) was 58 nM.
Work on `CCC(C)CNC(=O)C[C@H](O)C(CC(C)C)NC(=O)C(CC#CCNC(C)=O)NC(=O)C(Cc1cccc2ccccc12)Cc1cccc2ccccc12` (stereo in doubt; 55b) yielded a logD ([1]; pH 7.4) of 5.06, an IC50 (Renin [2]) of 41 nM and an IC50 (Renin [3]) of 29 nM.
For `C/N=C(\S)NCCCCC(NC(=O)C(CC(=O)N1CCOCC1)Cc1cccc2ccccc12)C(=O)NC(CC1CCCCC1)[C@@H](O)CC(=O)N1CCOC(CCN)C1` (stereo partly specified), the logD ([1]; pH 7.4, logD) was 1.68, the IC50 (Renin [2]) was 36 nM and the IC50 (Renin [3]) was 20 nM.
In the case of `CNC(=S)NCC#CCC(NC(=O)C(Cc1cccc2ccccc12)Cc1cccc2ccccc12)C(=O)NC(CC1CCCCC1)[C@@H](O)CC(=O)N1CCOC(CCN)C1` (stereo partly specified), the logD ([1]; pH 7.4, logD) is reported as 5.46 and the IC50 (Renin [2]) is reported as 48 nM.
With `CCC(C)CNC(=O)C[C@H](O)C(CC(C)C)NC(=O)C(CCCCNC(C)=O)NC(=O)C(Cc1cccc2ccccc12)Cc1cccc2ccccc12` (stereo partly specified) the logD ([1]; pH 7.4, logD) was 4.38, the IC50 (Renin [2]) was 36 nM and the IC50 (Renin [3]) was 6.2 nM.
Work on `CC(C)CC(NC(=O)C(CCCCNC(=O)OCc1ccccc1)NC(=O)C(Cc1ccccc1)NS(=O)(=O)N1CCOCC1)C(=O)C(F)(F)C(=O)N1CCOC(CCN)C1` (stereo unspecified) yielded a logD ([1]; pH 7.4, logD) of 2.32 and an IC50 (Renin [2]) of 3.3 nM.
`CCC(C)CNC(=O)C[C@H](O)C(CC(C)C)NC(=O)C(CCNC(C)=O)NC(=O)C(Cc1cccc2ccccc12)Cc1cccc2ccccc12` (stereo partly specified) showed a logD ([1]; pH 7.4, logD) of 4.4, an IC50 (Renin [2]) of 4150 nM and an IC50 (Renin [3]) of over 10000 nM.
In the case of `NCCC1CN(C(=O)C[C@H](O)C(CC2CCCCC2)NC(=O)C(CC#CCNC=O)NC(=O)C(Cc2cccc3ccccc23)Cc2cccc3ccccc23)CCO1` (stereo partly specified), the logD ([1]; pH 7.4, logD) is reported as 5.44 and the IC50 (Renin [2]) is reported as 8.7 nM.
With `C/N=C(\S)NCCCCC(NC(=O)C(Cc1ccccc1)NS(=O)(=O)N1CCOCC1)C(=O)NC(CC1CCCCC1)[C@H](O)C(F)(F)C(=O)N1CCOC(CCN)C1` (stereo partly specified) the logD ([1]; pH 7.4, logD) was 2.93 and the IC50 (Renin [2]) was 2.3 nM.
For `CCC(C)CNC(=O)C[C@H](O)C(CC(C)C)NC(=O)C(CCNC(=S)NC)NC(=O)C(Cc1cccc2ccccc12)Cc1cccc2ccccc12` (stereo partly specified), the logD ([1]; pH 7.4, logD) was 5.7, the IC50 (Renin [2]) was 2490 nM and the IC50 (Renin [3]) was 9350 nM.

Reference: ChEMBL document CHEMBL1125654, “New inhibitors of human renin that contain novel replacements at the P2 site” (J Med Chem, 1991)
